Assay outcomes as filed in PubChem.
Sampled rows, rich in hits. Any-hit rate of the full collection: about 2.8%.
pPAFAH inh: inhibitors of human plasma PAF acetylhydrolase (pPAFAH); Q13093; recombinant pPAFAH, FP-rhodamine probe fluorescence polarization; inhibition, % at 3.39 µM; 330,000 tested, 1.5% active; AID 463082;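 active = inhibition above the mean inhibition across the screen plus 3 SD, cut at about 25% in these data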;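 note: inhibitors block binding of the rhodamine activity-based probe so polarization drops; 0% = enzyme with DMSO and 100% = wells lacking pPAFAH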
Target sequence (Q13093 whole entry, looked up): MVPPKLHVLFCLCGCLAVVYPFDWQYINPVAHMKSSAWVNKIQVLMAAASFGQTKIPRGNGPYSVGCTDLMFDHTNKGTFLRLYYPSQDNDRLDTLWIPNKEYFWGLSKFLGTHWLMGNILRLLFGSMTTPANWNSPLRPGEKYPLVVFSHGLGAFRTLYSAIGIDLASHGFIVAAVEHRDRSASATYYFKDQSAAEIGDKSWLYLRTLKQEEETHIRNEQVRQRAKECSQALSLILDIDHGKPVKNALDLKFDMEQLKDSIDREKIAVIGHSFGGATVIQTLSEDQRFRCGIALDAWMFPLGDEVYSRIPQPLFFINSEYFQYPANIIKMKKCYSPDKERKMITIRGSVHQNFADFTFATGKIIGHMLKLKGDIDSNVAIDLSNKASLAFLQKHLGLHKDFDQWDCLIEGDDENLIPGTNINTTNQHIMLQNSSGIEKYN
ARFGAP1 inh: rat ARFGAP1 inhibition | Q62848 | Arfgap1-stimulated ARF1 GTP hydrolysis, GDP FP detection | inhibition, % at 16.5 µM | 360,000 tested, 0.26% active;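 active = inhibition above a per-plate limit, mean inhibition of low control wells plus 3 SD, cut at about 25% in these data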;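 note: 0% = DMSO wells with enzyme and 100% = wells lacking Arfgap1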
Target sequence (Q62848 1-136 limits assumed): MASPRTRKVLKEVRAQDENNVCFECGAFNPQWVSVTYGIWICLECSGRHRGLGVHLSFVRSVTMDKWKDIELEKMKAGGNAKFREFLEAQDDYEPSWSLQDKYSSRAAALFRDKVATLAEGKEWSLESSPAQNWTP
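material = rat Arfgap1 catalytic domain, aa 1-136 | also added = human ARF1(Δ1-17)-GTP substrate | compound dosing = one concentration, 16.5 µM, DMSO 1.26% | times = GTP hydrolysis reaction 2 h at 25 °C | measured by = FP, GDP Alexa 633 tracer displaced from anti-GDP antibody, 620/688 nm | evaluation = percent inhibition of Arfgap1-stimulated GTP hydrolysis | replication = single well per compound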
PAFAH2 inh: PAFAH2 (human) inhibition. AID 492956. recombinant PAFAH2, FP-rhodamine activity probe, fluorescence polarization. Q99487. inhibition, % at 3.39 µM. 340,000 tested, 0.99% active;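 active = inhibition above the mean over all tested compounds plus 3 SD, cut at about 30% in these data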;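 note: inhibitors block probe labeling of enzyme so polarization drops; 0% = enzyme with DMSO and 100% = wells lacking PAFAH2 protein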
PAFAH1B2 inh: blocks human PAF acetylhydrolase 1b catalytic subunit 2; inhibition, % at 3.39 µM; recombinant PAFAH1B2, FP-rhodamine activity probe, fluorescence polarization; P68402; 340,000 tested, 1.2% active;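 active = inhibition above the mean of all tested compounds plus 3 SD, cut at about 24% in these data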;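 note: 0% = enzyme with DMSO and 100% = wells lacking PAFAH1B2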
ASAP1 GAP inh: inhibitors of human ASAP1 ArfGAP activity | 360,000 tested, 0.19% active | Q9ULH1 | inhibition, % at 16.5 µM | ASAP1-stimulated ARF1 GTP hydrolysis, GDP FP detection; in the data active = inhibition above about 25%;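 note: 0% = vehicle with enzyme and substrate and 100% = no enzyme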
PAFAH1B3 FP inh: PAFAH1B3 (human) inhibition; Q15102; recombinant PAFAH1B3, FP-rhodamine probe, fluorescence polarization; inhibition, % at 3.39 µM; 340,000 tested, 0.28% active; AID 492972;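 active = inhibition above the screen-wide average of all tested compounds plus 3 SD, cut at about 25% in these data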;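 note: 0% = enzyme with DMSO only and 100% = wells lacking PAFAH1B3 protein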
* marks the source's active call; other numbers are inactive results; / = no result shown.

SMILES	pPAFAH inh	ARFGAP1 inh	PAFAH2 inh	PAFAH1B2 inh	ASAP1 GAP inh	PAFAH1B3 FP inh
C/C(CC(=O)Nc1ccc(N(C)C)cc1)=N\NC(=O)c1ccc(C(C)(C)C)cc1	5	-6	37*	9	-12	10
CCC1=NN2C(=N)/C(=C\c3cccn3-c3ccc(Cl)cc3)C(=O)N=C2S1	3	5	5	42*	-2	1
COc1ccc(OC)c(Nc2nc(-c3sc(NC(=O)C(C)(C)C)nc3C)cs2)c1	30*	13	15	3	-5	6
CN(C)S(=O)(=O)c1cccc(C(=O)Nc2cc(S(=O)(=O)N3CCOCC3)ccc2N2CCCC2)c1	/	-14	-9	0	2	1
CC(C)(C)c1ccc(OCC(=O)N2CCN(c3ccccn3)CC2)cc1	16	3	6	16	3	5
O=C1c2ccccc2C(c2nnnn2-c2ccc3c(c2)OCCO3)N1Cc1ccco1 (stereo unspecified)	/	-4	/	/	0	/
O=C(NC(c1ccc(F)cc1)c1ccc2ccccc2n1)C1CCN(Cc2ccc3ccccc3n2)CC1 (stereo unspecified)	/	0	/	/	9	/
CCOc1ncccc1C(=O)OCC(=O)Nc1ncc(C(F)(F)F)cc1Cl	27*	-1	17	-3	2	0
COc1cc(/C=N/NC(=O)/C(=C\c2ccc([N+](=O)[O-])cc2)NC(=O)c2ccccc2)cc(OC)c1O	13	-8	3	1	-1	17
CCC1CCCCN1Cc1ccc(CNC(=O)CCc2nnc3ccc(N4CCCCC4)nn23)o1 (stereo unspecified)	10	-7	1	0	-5	6
CCCCN1CC(N2CCN(Cc3ccccc3)CC2)CS1(=O)=O (stereo unspecified)	/	10	/	/	3	/
Cc1ccc(CNC(=O)c2ccc3c(=O)n(CC4CCCO4)c(=S)[nH]c3c2)cc1 (stereo unspecified)	-1	-6	1	4	6	4
CCCCC1=CC2=CC(=O)C(C)(OC(=O)c3cnc4ccccc4n3)C(=O)C2=CO1 (stereo unspecified)	57*	/	/	/	/	/
CC(C)(C)c1ccc(S(=O)(=O)/N=C2\C=C(NS(=O)(=O)c3ccccc3)C(=O)c3ccccc32)cc1	24	-2	20	41*	-4	-9
COc1ccccc1CNC(=O)C[C@@H]1C[C@H]2c3cc(N(C)C)ccc3O[C@H]2[C@H](CO)O1	/	-6	/	/	3	/
Cc1ccc(C)c(S(=O)(=O)Nc2ccc(C(=O)N3CCOCC3)cc2)c1	/	0	/	/	-9	/
CN(C)c1ccc(C(=O)N2CCCC(CCC(=O)N3CCN(c4ccccn4)CC3)C2)cc1 (stereo unspecified)	26*	-4	2	4	-3	5
COc1ccc(C2SCC(C(=O)O)N2C(C)=O)cc1OC (stereo unspecified)	-9	27*	-1	4	-2	2
O=C1NC[C@@H](CCCCN2C[C@H](Cc3ccccc3)N(CCc3ccccc3)C(=O)C2=O)N(CCc2ccccc2)C1=O	/	-2	/	/	18	/
CC1(C)c2[nH]c3ccccc3c2C[C@@H]2C(=O)N(c3cc(F)ccc3F)C(=O)N21	3	9	10	8	28*	7
CCN(CC)S(=O)(=O)c1ccc2c(c1)nc(CCC(=O)O)n2C	3	7	-1	-5	0	-2
CN1C(=O)NC(c2cccc(F)c2)C2=C1CC(C)(C)CC2=O (stereo unspecified)	2	-3	-3	1	7	4
COc1ccc(NC(=O)COC(=O)Cc2ccc(Br)cc2)cc1	29*	-1	-1	4	1	17
Cc1ccc(S(=O)(=O)Nc2cc3c(cc2C#N)OCO3)cc1C(N)=O	3	-3	0	3	-3	0
Cc1[nH]n(-c2ccccc2)c(=O)c1C(C[N+](=O)[O-])c1ccccc1Cl (stereo unspecified)	2	3	5	1	-5	6
SMILES	pPAFAH inh	ARFGAP1 inh	PAFAH2 inh	PAFAH1B2 inh	ASAP1 GAP inh	PAFAH1B3 FP inh
COc1cccc(CSc2nc3sc(C)c(C)c3c(=O)n2Cc2ccco2)c1	26*	10	-2	-1	8	7
O=c1[nH]nc(SCc2ccccc2)n1C1CC2C=CC1C2 (stereo unspecified)	8	2	-7	26*	-9	1
N#CC(C(=O)C12CC3CC(CC(C3)C1)C2)c1nc2ccccc2[nH]1 (stereo unspecified)	19	-1	31*	13	-3	-3
COc1ccc(OC)c(C2C3=C(CC(C)(C)CC3=O)Nc3nnnn32)c1 (stereo unspecified)	29*	2	-1	-2	-3	10
CSc1ccccc1NC(=O)CN(C)CC(=O)c1c(C)[nH]c2ccccc12	2	-5	4	4	8	4
COc1ccc(S(=O)(=O)NNC(=O)Nc2ccc(C)cc2C)c(OC)c1	2	6	-1	2	4	9
O=C(O)c1ccc(-n2cccc2/C=C2/NC(=O)N(c3ccccc3)C2=O)cc1	29*	0	26	14	-7	12
CC(C)(C)c1ccc(OCCCC(=O)NNC(=O)c2ccccc2O)cc1	28*	10	0	27*	4	9
COc1ccc(S(=O)(=O)Nc2ccc3c(c2)C(=O)N([C@H](C)CO)C[C@H](C)[C@@H](CN(C)S(=O)(=O)c2ccc(F)cc2)O3)cc1	6	2	1	29*	6	2
O=S(=O)(Nc1ccc(NS(=O)(=O)c2ccccc2)c2ccccc12)c1ccccc1	/	1	/	/	12	/
COc1ccc(C(=O)N/N=C/c2ccc(OC)c(COc3ccc(F)cc3)c2)cc1	9	11	-24	-5	3	7
Cc1ccc(C)c(S(=O)(=O)N2CCCOC2CNC(=O)C(=O)NC2CCCC2)c1 (stereo unspecified)	4	-4	-2	9	-3	-4
Cc1ccc(SCC(=O)OCC(=O)N(C)C2CCS(=O)(=O)C2)cc1C (stereo unspecified)	25*	-9	-11	4	1	7
COc1cccc(C(=O)OCC(=O)Nc2sc3c(c2C(N)=O)CCC3)c1O	28*	6	19	4	7	5
Cc1ccc(NC(=S)NC(=O)/C=C/c2ccco2)c(O)c1	30*	-1	5	3	11	5
CCCCCCCCCCNC(=O)CCn1[nH]c(=O)c2ccccc2c1=O	30*	-23	22	61*	-8	8
CCOc1ccc(NC(=O)CC2S/C(=N/N=C3CCCCCC3)NC2=O)cc1 (stereo unspecified)	8	-6	6	2	8	-12
CC(=O)Nc1cc(Cl)c(N=Cc2ccc(O)cc2O)cc1Cl	41*	6	-11	1	3	5
O=C(C(=O)N1CCC(CNS(=O)(=O)c2cc(C(F)(F)F)cc(C(F)(F)F)c2)CC1)c1cc2ccccc2o1	/	-4	/	/	-3	/
COc1ccc(CCNC(=O)CNC(=O)N2CC(=O)Nc3ccccc32)cc1OC	/	-1	/	/	4	/
O=c1c2cc(-c3ccccc3)sc2ncn1/N=C/c1ccco1	26*	-6	8	4	9	-2
